# Most compounds without a hit are left out; they make up all but 1.2% or so of the library.
# CAL PDZ FP-1: CAL PDZ peptide-binding inhibitors, primary screen, biochemical, fluorescence polarization, Cer-tagged CAL PDZ, HTS. Golgi-associated PDZ and coiled-coil motif-containing protein (Homo sapiens), Q9HD26. purified CAL PDZ, TMR-peptide fluorescence polarization, 1 h. inhibition, % at 20 µM. hit rate 0.02% among 330,000. AID 504414, 2011;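 active = highest replicate inhibition of at least 40%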;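 also: plate controls were DMSO neutral control wells for no effect and unlabeled competitor peptide control wells for full effect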
#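 Material – purified CerCALP PDZ construct · Detection – FP readout, S and P plane fluorescence · Measure – percent inhibition from loss of millipolarization · Controls – unlabelled peptide for full inhibition, DMSO wells as neutral · Probe or stimulus – TMR-labelled reporter peptide T*-PRC34 bound in PDZ groove · Times – 1 h at RT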
# ARNT TACC3 PPI: disruptors of ARNT/TACC3 protein interaction, primary screen, biochemical, AlphaScreen, single concentration | AlphaScreen His-ARNT PAS-B/GST-TACC3 binding, luminescence; TACC3 fragment carries E629A point mutation | inhibition, % at 9.99 µM | hit rate 0.66% among 390,000 | AID 623870, 2012;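 active = mean inhibition of replicates at least 50% and at least half of replicates each reaching 50%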;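 also: 0% = complete ARNT plus TACC3 wells and 100% = ARNT alone without TACC3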
# CaV13 ICDI inh: Primary screen for inhibitors of IQ motif and Ca2+-dependent inactivation inhibitor domain binding in CACNA1D, Förster resonance energy transfer in living cells, …; AID 743397; inhibition, % at 12.3 µM; hit rate 0.098% among 340,000; HEK cells, CFP/YFP FRET ICDI-IQ, plate reader, 10 min; percent FRET-ratio fall versus neutral wells;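 active = mean replicate inhibition of at least 30% and at least 1% of replicates passing that level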;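 also: 0% = median of the neutral control wells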
# CAL PDZ FP-2: untagged CAL PDZ binding inhibitors, primary screen, biochemical, fluorescence polarization, HTS. inhibition, % at 24.9 µM. purified CAL PDZ, TMR-peptide fluorescence polarization, 1 h. Golgi-associated PDZ and coiled-coil motif-containing protein (Homo sapiens), Q9HD26. hit rate 0.92% among 300,000;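 active = mean inhibition of at least 30% with at least half of replicates also reaching 30%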;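 also: 0% = DMSO neutral control and 100% = excess unlabeled competitor peptide PRC23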
# The depositor's hits bear a star; nt = no result shown; + = active, no number.
SMILES,CAL PDZ FP-1,ARNT TACC3 PPI,CaV13 ICDI inh,CAL PDZ FP-2
O=C(CCCSc1nnnn1-c1cccc2ccccc12)c1ccc(F)cc1,nt,-6,-2,46*
CC(=O)N1c2ccc(S(=O)(=O)N3CCC(C(=O)NC4CCCCC4)CC3)cc2CC1C (stereo not drawn),-2,0,-4,64*
COc1cccc(C(=O)Nc2ccc3c(c2)C(=O)N(C)C[C@@H](OC)[C@@H](C)CN(C(=O)C2CCCC2)[C@H](C)CO3)c1,nt,-27,nt,nt
Cc1c(CCC(=O)O)c(=O)oc2cc3occ(-c4ccc(F)cc4)c3cc12,-7,38,nt,-9
Cc1ccc(OCC(=O)NNc2c3ccccc3nc3ccccc23)cc1,2,-4,48*,-2
Cc1ccnc(NC(c2cccnc2)c2ccc3cccnc3c2O)c1 (stereo not drawn),-3,61*,0,-1
CC1(C)C(=O)Nc2ccccc2N1C(=O)COC(=O)c1ccc([N+](=O)[O-])o1,1,-6,-5,0
C[C@@H]1CN([C@H](C)CO)C(=O)c2cc(NC(=O)NC3CCCCC3)ccc2O[C@@H]1CN(C)S(=O)(=O)c1ccc(F)cc1,nt,1,nt,nt
COc1cccc(NC2=C(NCCO)C(=O)c3ccccc3C2=O)c1,-1,47*,-1,-3
COCC(=O)Nc1ccc2c(c1)[C@@H]1C[C@H](CC(=O)NCC(F)(F)F)O[C@H](CO)[C@@H]1O2,nt,3,nt,nt
Cc1cc(C)n(C(=O)c2cccc(S(=O)(=O)N3CCCCC3)c2)n1,2,nt,4,11
CC(=O)N1CCN(S(=O)(=O)c2cccc(C(=O)OCC(=O)N(Cc3ccccc3)C(C)(C)C)c2)CC1,0,6,-6,4
COc1ccc(NC(=O)N(C)C[C@H]2OCCCC[C@@H](C)Oc3ccc(NC(=O)Cc4ccccc4)cc3C(=O)N([C@@H](C)CO)C[C@@H]2C)cc1,nt,9,nt,nt
CC(=NNC(=O)c1ccncc1)c1ccc2ccccc2c1O,1,2,-18,-3
CC(C)(C(=O)Nc1nccs1)c1ccccc1,16,0,-6,66*
Cc1oc2c(C)c3oc(=O)c(CCC(=O)O)c(C)c3cc2c1-c1ccccc1,-12,26*,-19,-20
CN(/N=C/c1ccccc1Cl)c1ncc(Cl)cc1C(F)(F)F,1,-3,-4,44*
O=C(c1ccc2ncsc2c1)N1CCCCC1,-1,-3,-2,-2
Cc1ccc2nc(-c3ccc(NC(=O)CSc4nc(N)cc(=O)[nH]4)cc3)sc2c1,0,-3,-3,54*
Cc1ccccc1-c1cc(=O)c2c(O)cccc2o1,0,4,-11,-2
Cc1c(NC(=O)c2cc(-c3ccccc3)on2)c(=O)n(-c2ccccc2)n1C,-2,25,-8,-1
CC(=NNC(=O)c1ccncc1)c1ccc(O)cc1O,0,85*,-7,-4
CN(C)c1ccc(C=C2C(=O)OC(C)(C(C)(C)C)OC2=O)cc1 (stereo not drawn),nt,+,nt,-8
Cc1cc(NC(=O)c2ccc(S(=O)(=O)N(C)CC3CCCO3)cc2)no1 (stereo not drawn),-3,2,5,-2
Cc1ccc(S(=O)(=O)N2CCOCC2)cc1C(=O)N1CCN(c2ncccn2)CC1,0,29,-7,51*
SMILES,CAL PDZ FP-1,ARNT TACC3 PPI,CaV13 ICDI inh,CAL PDZ FP-2
Nc1cc(C(=O)O)c(N)c2c1C(=O)c1ccccc1C2=O,3,55*,nt,0
C[C@@H]1CN([C@H](C)CO)C(=O)c2cc(NC(=O)Nc3ccc(F)cc3)ccc2O[C@@H]1CN(C)C(=O)Nc1ccc(F)cc1,nt,-2,nt,nt
CCn1c(SCc2ccc(F)cc2)nnc1C1CCN(S(=O)(=O)c2ccc(OC)cc2)CC1,-2,7,nt,49*
C[C@H]1CCCCO[C@H](CN(C)C(=O)c2ccccc2)[C@@H](C)CN([C@@H](C)CO)C(=O)c2cc(NS(=O)(=O)c3cccs3)ccc2O1,nt,-6,nt,nt
COc1cc([N+](=O)[O-])cc(/C=N/NC(=O)c2cc(-c3ccccc3)nc3ccccc23)c1O,-1,29,-20,-9
CCCCN(CC)CCCNC(=O)c1cn(C)c(=O)c2c1c1ccccc1n2C,nt,-11,-3,37*
Cc1noc(C)c1S(=O)(=O)Nc1ccc2c(c1)C(=O)N([C@H](C)CO)C[C@H](C)[C@@H](CN(C)S(=O)(=O)c1c(C)noc1C)OCCCC[C@H](C)O2,nt,-6,nt,nt

# Screening results: PubChem BioAssay, Broad Institute
